Experimental data from ChEMBL document CHEMBL2069261, “Click-based synthesis of triazolobithiazole ΔF508-CFTR correctors for cystic fibrosis” (Bioorg Med Chem, 2012).
The source made the active and inactive calls. The calls are words filed in the database; no cut-off is given here.

Key:
[1] = Lipophilicity, log P of the compound; type: physicochemical; settings: octanol/water
Outline: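 LogP was estimated from HPLC retention times. The capacity factor was calculated and correlated to logP values.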

[2] = molecular target: Cystic fibrosis transmembrane conductance regulator (Homo sapiens, UniProt P13569, F508DEL); assay: (§1) Corrector activity at human CFTR deltaF508 mutant expressed in FRT cells stimulated forskolin and potentiator genistein with assessed as iodide influx incubated for 24 hrs; type: cell-based
Outline: (§2)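 Epithelial cells co-expressing ΔF508-CFTR and a fluorescent halide sensor were treated with compound for 24 h across a dose range. They were then stimulated with forskolin (cAMP agonist) plus genistein (potentiator), and I⁻ influx was read from the sensor. Vmax and EC50 were taken from the dose-response curves. n=4, with S.E. reported.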

[3] = test system: Cystic fibrosis transmembrane conductance regulator (Homo sapiens), P13569 [F508del]; assay: as §1; type: cell-based; outline: as §2
Cystic fibrosis transmembrane conductance regulator (Homo sapiens), P13569 [F508del], sequence (P13569 as listed by the source): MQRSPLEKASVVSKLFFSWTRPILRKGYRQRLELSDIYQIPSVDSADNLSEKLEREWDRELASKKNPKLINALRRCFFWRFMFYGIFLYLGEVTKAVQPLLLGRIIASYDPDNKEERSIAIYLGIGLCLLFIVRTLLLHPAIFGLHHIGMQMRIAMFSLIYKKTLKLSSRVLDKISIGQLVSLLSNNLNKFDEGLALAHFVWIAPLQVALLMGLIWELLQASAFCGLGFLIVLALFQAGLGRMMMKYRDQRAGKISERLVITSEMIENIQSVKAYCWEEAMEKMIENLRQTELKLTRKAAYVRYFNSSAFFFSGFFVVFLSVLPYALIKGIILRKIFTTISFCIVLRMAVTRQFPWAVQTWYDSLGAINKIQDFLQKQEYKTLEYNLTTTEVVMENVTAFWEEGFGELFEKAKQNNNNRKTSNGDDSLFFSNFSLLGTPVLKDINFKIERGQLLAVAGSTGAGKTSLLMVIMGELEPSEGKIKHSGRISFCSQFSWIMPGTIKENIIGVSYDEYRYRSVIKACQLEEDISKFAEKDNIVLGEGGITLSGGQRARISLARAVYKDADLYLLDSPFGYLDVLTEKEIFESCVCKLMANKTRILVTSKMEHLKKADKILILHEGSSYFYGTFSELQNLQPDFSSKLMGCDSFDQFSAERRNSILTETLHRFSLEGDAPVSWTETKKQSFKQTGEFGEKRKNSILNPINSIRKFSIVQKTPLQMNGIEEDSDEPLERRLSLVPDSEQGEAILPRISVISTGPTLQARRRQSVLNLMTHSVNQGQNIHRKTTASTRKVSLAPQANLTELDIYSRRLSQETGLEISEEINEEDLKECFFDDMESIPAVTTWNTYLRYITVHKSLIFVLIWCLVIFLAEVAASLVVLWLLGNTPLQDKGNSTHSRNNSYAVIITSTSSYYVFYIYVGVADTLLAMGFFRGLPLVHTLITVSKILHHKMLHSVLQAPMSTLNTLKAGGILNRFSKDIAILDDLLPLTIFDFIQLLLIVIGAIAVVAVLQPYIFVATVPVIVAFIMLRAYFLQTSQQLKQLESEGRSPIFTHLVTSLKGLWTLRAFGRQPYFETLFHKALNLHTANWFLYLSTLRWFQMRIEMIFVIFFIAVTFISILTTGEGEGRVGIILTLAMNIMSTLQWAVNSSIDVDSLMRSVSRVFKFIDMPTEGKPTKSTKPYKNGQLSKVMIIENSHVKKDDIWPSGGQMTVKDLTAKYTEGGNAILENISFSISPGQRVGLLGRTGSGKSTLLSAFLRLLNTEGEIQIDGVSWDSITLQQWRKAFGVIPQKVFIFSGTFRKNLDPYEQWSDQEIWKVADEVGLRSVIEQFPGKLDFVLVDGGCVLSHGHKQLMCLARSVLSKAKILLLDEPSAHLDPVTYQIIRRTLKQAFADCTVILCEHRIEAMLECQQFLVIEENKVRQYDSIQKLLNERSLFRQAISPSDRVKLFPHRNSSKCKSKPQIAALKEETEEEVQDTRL

Cystic fibrosis transmembrane conductance regulator, sequence (P13569 as listed by the source): as above

| Structure (SMILES) | logP ([1]; read-out: logP) | EC50 [2] [nM] | logP [1] | Activity [3] |
| --- | --- | --- | --- | --- |
| COC(=O)c1cn(-c2sc(Nc3cc(Cl)ccc3OC)nc2-c2sc(NC(=O)C(C)(C)C)nc2C)nn1 | 4.8 | 4600 | – | – |
| COc1ccc(Cl)cc1Nc1nc(-c2sc(NC(=O)C(C)(C)C)nc2C)c(-n2cc(C(=O)O)nn2)s1 | 4.8 | – | – | – |
| COc1ccc(Cl)cc1Nc1nc(-c2sc(NC(=O)C(C)(C)C)nc2C)c(-n2cc(CO)nn2)s1 | 4.8 | 1600 | – | – |
| COc1ccc(Cl)cc1Nc1nc(-c2sc(NC(=O)c3ccccc3)nc2C)cs1 | – | – | 5.96 | Active |

More lines, now with the values ahead:

| logP ([1]; read-out: logP) | EC50 [2] [nM] | logP [1] | Activity [3] | Structure (SMILES) |
| --- | --- | --- | --- | --- |
| – | 140 | – | – | COc1ccc(Cl)cc1Nc1nc(-c2sc(NC(=O)C(C)(C)C)nc2C)c(-n2cc(-c3ccccc3)nn2)s1 |
| – | 4900 | – | – | CNc1nc(-c2sc(NC(=O)C(C)(C)C)nc2C)c(-n2cc(-c3ccccc3)nn2)s1 |
| – | 1500 | – | – | Cc1nc(NC(=O)C(C)(C)C)sc1-c1nc(N)sc1-n1cc(-c2ccccc2)nn1 |
